Measured values from ChEMBL document CHEMBL4673212, “Investigation of synergistic antimicrobial effects of the drug combinations of meropenem and 1,2-benzisoselenazol-3(2H)-one derivatives on carbapenem-resistant Enterobacteriaceae producing NDM-1” (Eur J Med Chem, 2018).

Key:
Assay type in all cases: functional
[1] = tested on: Morganella morganii; assay: Synergistic antibacterial activity against carbapenem-resistant Morganella morganii isolate 23 assessed as fractional inhibitory concentration index in presence of meropenem by CLSI protocol based assay
Method in brief: (§1)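 FIC index from MICs of compound alone, meropenem alone, and the 1:1 (mass) compound–meropenem combination, read by eye after overnight incubation in a CLSI-based assay. FIC index = MICcombo/MICcpd + MICcombo/MICMem. FIC index ≤0.5 counted as synergy. At least triplicate assays. Clinical NDM-1 isolates for 17-39; E. coli TG1 carrying the IncX3 blaNDM-1 plasmid for 15.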

[2] = tested on: Enterobacter cloacae; assay: Synergistic antibacterial activity against carbapenem-resistant Enterobacter cloacae isolate 22 harboring CTX-M-14, TEM-1 and SHV-12 assessed as fractional inhibitory concentration index in presence of meropenem by CLSI protocol based assay; method in brief: as §1
[3] = tested on: Enterobacter cloacae; assay: Synergistic antibacterial activity against carbapenem-resistant Enterobacter cloacae isolate 19 harboring CTX-M-14 and KPC-2 assessed as fractional inhibitory concentration index in presence of meropenem by CLSI protocol based assay
[4] = tested on: Enterobacter cloacae; assay: Synergistic antibacterial activity against carbapenem-resistant Enterobacter cloacae isolate 09 harboring CTX-M-3, CTX-M-14, TEM-1 and SHV-12 assessed as fractional inhibitory concentration index in presence of meropenem by CLSI protocol based assay; method in brief: as §1
[5] = tested on: Enterobacter cloacae; assay: Synergistic antibacterial activity against carbapenem-resistant Enterobacter cloacae isolate 08 harboring CTX-M-14, TEM-1 and SHV-12 assessed as fractional inhibitory concentration index in presence of meropenem by CLSI protocol based assay; method in brief: as §1
[6] = tested on: Klebsiella oxytoca; assay: Synergistic antibacterial activity against carbapenem-resistant Klebsiella oxytoca isolate 03 harboring SHV-12 assessed as fractional inhibitory concentration index in presence of meropenem by CLSI protocol based assay; method in brief: as §1
[7] = tested on: Escherichia coli; assay: Synergistic antibacterial activity against carbapenem-resistant Escherichia coli isolate 45 assessed as fractional inhibitory concentration index in presence of meropenem by CLSI protocol based assay; method in brief: as §1
[8] = tested on: Escherichia coli; assay: Synergistic antibacterial activity against carbapenem-resistant Escherichia coli isolate 34 harboring CTX-M-15, TEM-1 and SHV-12 assessed as fractional inhibitory concentration index in presence of meropenem by CLSI protocol based assay; method in brief: as §1
[9] = tested on: Escherichia coli; assay: Synergistic antibacterial activity against carbapenem-resistant Escherichia coli isolate 33 harboring CTX-M-15 assessed as fractional inhibitory concentration index in presence of meropenem by CLSI protocol based assay; method in brief: as §1
[10] = tested on: Klebsiella pneumoniae; assay: Synergistic antibacterial activity against carbapenem-resistant Klebsiella pneumoniae isolate 14 harboring CTX-M-14, KPC-2 and SHV-12 assessed as fractional inhibitory concentration index in presence of meropenem by CLSI protocol based assay; method in brief: as §1
[11] = tested on: Morganella morganii; assay: Growth inhibition of carbapenem-resistant Morganella morganii isolate 23 by CLSI protocol based assay
[12] = tested on: Enterobacter cloacae; assay: Growth inhibition of carbapenem-resistant Enterobacter cloacae isolate 18 harboring IMP-4 and TEM-1 by CLSI protocol based assay
[13] = tested on: Enterobacter cloacae; assay: Growth inhibition of carbapenem-resistant Enterobacter cloacae isolate 09 harboring CTX-M-3, CTX-M-14, TEM-1 and SHV-12 by CLSI protocol based assay
[14] = tested on: Citrobacter freundii; assay: Growth inhibition of carbapenem-resistant Citrobacter freundii isolate 43 by CLSI protocol based assay
[15] = tested on: Klebsiella oxytoca; assay: Growth inhibition of carbapenem-resistant Klebsiella oxytoca isolate 16 harboring SHV-12 by CLSI protocol based assay
[16] = tested on: Citrobacter freundii; assay: Growth inhibition of carbapenem-resistant Citrobacter freundii isolate 05 harboring SHV-12 by CLSI protocol based assay
[17] = tested on: Escherichia coli; assay: Growth inhibition of carbapenem-resistant Escherichia coli isolate 45 by CLSI protocol based assay
[18] = tested on: Escherichia coli; assay: Growth inhibition of carbapenem-resistant Escherichia coli isolate 34 harboring CTX-M-15, TEM-1 and SHV-12 by CLSI protocol based assay
[19] = tested on: Escherichia coli; assay: Growth inhibition of carbapenem-resistant Escherichia coli isolate 33 harboring CTX-M-15 by CLSI protocol based assay
[20] = tested on: Escherichia coli; assay: Growth inhibition of carbapenem-resistant Escherichia coli isolate 06 harboring CTX-M-14, CTX-M-3 and SHV-12 by CLSI protocol based assay
[21] = tested on: Klebsiella pneumoniae; assay: Growth inhibition of carbapenem-resistant Klebsiella pneumoniae isolate 14 harboring CTX-M-14, KPC-2 and SHV-12 by CLSI protocol based assay
[22] = tested on: Klebsiella pneumoniae; assay: Growth inhibition of carbapenem-resistant Klebsiella pneumoniae isolate 04 harboring CTX-M-14, VIM-1, TEM-1 and SHV-12 by CLSI protocol based assay
[23] = tested on: Morganella morganii; assay: Potentiation of meropenem-induced antibacterial activity against carbapenem-resistant Morganella morganii isolate 23 assessed as meropenem MIC by CLSI protocol based assay (reference value: 64 ug/ml)
[24] = tested on: Enterobacter cloacae; assay: Potentiation of meropenem-induced antibacterial activity against carbapenem-resistant Enterobacter cloacae isolate 27 harboring CTX-M-3, CTX-M-14, TEM-1 and SHV-12 assessed as meropenem MIC by CLSI protocol based assay (reference value: 32 ug/ml)
[25] = tested on: Enterobacter cloacae; assay: Potentiation of meropenem-induced antibacterial activity against carbapenem-resistant Enterobacter cloacae isolate 19 harboring CTX-M-14 and KPC-2 assessed as meropenem MIC by CLSI protocol based assay (Rvb >= 128 ug/ml)
[26] = tested on: Enterobacter cloacae; assay: Potentiation of meropenem-induced antibacterial activity against carbapenem-resistant Enterobacter cloacae isolate 09 harboring CTX-M-3, CTX-M-14, TEM-1 and SHV-12 assessed as meropenem MIC by CLSI protocol based assay (Rvb >= 128 ug/ml)
[27] = tested on: Klebsiella oxytoca; assay: Potentiation of meropenem-induced antibacterial activity against carbapenem-resistant Klebsiella oxytoca isolate 16 harboring SHV-12 assessed as meropenem MIC by CLSI protocol based assay (Rvb >= 128 ug/ml)
[28] = tested on: Klebsiella oxytoca; assay: Potentiation of meropenem-induced antibacterial activity against carbapenem-resistant Klebsiella oxytoca isolate 03 harboring SHV-12 assessed as meropenem MIC by CLSI protocol based assay (Rvb >= 128 ug/ml)
[29] = tested on: Escherichia coli; assay: Potentiation of meropenem-induced antibacterial activity against carbapenem-resistant Escherichia coli isolate 06 harboring CTX-M-14, CTX-M-3 and SHV-12 assessed as meropenem MIC by CLSI protocol based assay (Rvb >= 128 ug/ml)
[30] = tested on: Escherichia coli; assay: Synergistic antibacterial activity against Escherichia coli TG1 transformed with IncX3 plasmid expressing blaNDM-1 assessed as ratio of negative logarithm of fractional inhibitory concentration index to non-hydrogen atom in presence of meropenem incubated for overnight by CLSI protocol based assay; conditions: time 12 hrs
Method in brief: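 In E. coli TG1 carrying the IncX3 blaNDM-1 plasmid, the FIC index was taken from overnight CLSI-based MICs of compound, meropenem and their 1:1 mass mixture, read by eye. Synergistic efficiency = −ln(FIC index) divided by the number of non-hydrogen atoms. At least triplicate assays.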

[31] = tested on: Escherichia coli; assay: Synergistic antibacterial activity against Escherichia coli TG1 transformed with IncX3 plasmid expressing blaNDM-1 assessed as fractional inhibitory concentration index in presence of meropenem incubated for overnight by CLSI protocol based assay; conditions: time 12 hrs; method in brief: as §1
[32] = tested on: Escherichia coli; assay: Potentiation of meropenem-induced antibacterial activity against Escherichia coli TG1 transformed with IncX3 plasmid expressing blaNDM-1 assessed as bacterial growth inhibition by measuring meropenem MIC incubated for overnight by CLSI protocol based assay; conditions: time 12 hrs

Structure (SMILES)	fractional inhibitory concentration index (FICI) [1]	fractional inhibitory concentration index (FICI) [2]	fractional inhibitory concentration index (FICI) [3]	fractional inhibitory concentration index (FICI) [4]	fractional inhibitory concentration index (FICI) [5]	fractional inhibitory concentration index (FICI) [6]	fractional inhibitory concentration index (FICI) [7]	fractional inhibitory concentration index (FICI) [8]	fractional inhibitory concentration index (FICI) [9]	fractional inhibitory concentration index (FICI) [10]	MIC [11]	MIC [12]	MIC [13]	MIC [14]	MIC [15]	MIC [16]	MIC [17]	MIC [18]	MIC [19]	MIC [20]	further results
CC(C)(C)OC(=O)NCCn1[se]c2ccccc2c1=O	0.19	0.25	0.25	0.13	0.16	0.13	0.06	0.09	0.19	0.13	≥ 128 µg/mL	≥ 128 µg/mL	≥ 128 µg/mL	≥ 128 µg/mL	≥ 128 µg/mL	≥ 128 µg/mL	≥ 128 µg/mL	≥ 128 µg/mL	≥ 128 µg/mL	≥ 128 µg/mL	MIC [21]: ≥ 128 µg/mL; MIC [22]: ≥ 128 µg/mL; MIC [23]: 8 µg/mL; MIC [24]: 4 µg/mL; MIC [25]: 16 µg/mL; MIC [26]: 8 µg/mL; MIC [27]: 8 µg/mL; MIC [28]: 8 µg/mL; MIC [29]: 8 µg/mL; Ratio [30]: 0.153; fractional inhibitory concentration index (FICI) [31]: 0.047; MIC [32]: 2 µg/mL
O=c1c2ccccc2[se]n1-c1ccccc1 [EBSELEN]	1.5	2	2	2	1.25	0.5	0.25	0.38	0.38	2	≥ 128 µg/mL	≥ 128 µg/mL	≥ 128 µg/mL	≥ 128 µg/mL	≥ 128 µg/mL	≥ 128 µg/mL	≥ 128 µg/mL	≥ 128 µg/mL	≥ 128 µg/mL	≥ 128 µg/mL	MIC [21]: ≥ 128 µg/mL; MIC [22]: ≥ 128 µg/mL; MIC [23]: 64 µg/mL; MIC [24]: 64 µg/mL; MIC [25]: ≥ 128 µg/mL; MIC [26]: ≥ 128 µg/mL; MIC [27]: 32 µg/mL; MIC [28]: 32 µg/mL; MIC [29]: 64 µg/mL; Ratio [30]: 0.043; fractional inhibitory concentration index (FICI) [31]: 0.5; MIC [32]: 16 µg/mL
